Experimental data taken from ChEMBL document CHEMBL1122414, “Anilides related to substituted benzamides. Potential antipsychotic activity of N-(4-amino-5-chloro-2-methoxyphenyl)-1-(phenylmethyl)-4-piperidinecarboxamide” (1983).

How the values were obtained:
[1] = tested on: Mus musculus; assay: Antagonistic activity against apomorphine induced climbing in CD-1 mice, after oral administration; assay type: functional
Outline: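 Male CD-1 mice (20–25 g), usually four groups of five, dosed orally with graded doses or vehicle 30 min before submaximal apomorphine (1 mg/kg sc). Climbing scored 10, 20 and 30 min later (modified Protais method). ED50 with 95% confidence limits by Litchfield–Wilcoxon.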

[2] = tested on: Rattus norvegicus; assay: Evaluation of prolactin levels in Hooded Lister rats after subcutaneous administration; conditions: sc
[3] = tested on: Rattus norvegicus; assay: Increase in intragastric pressure after subcutaneous administration to Wistar rats; 5-50
[4] = tested on: Rattus norvegicus; assay: Evaluation of HVA levels in striatum after subcutaneous administration to Hooded Lister rats; conditions: sc
[5] = tested on: Rattus norvegicus; assay: Evaluation of HVA levels in limbic system in Hooded Lister rats after subcutaneous administration; conditions: sc
[6] = tested on: Rattus norvegicus; assay: Antagonism of amphetamine induced syereotyped behavior after intraperitoneal administration to CD rats; conditions: ip
[7] = tested on: Rattus norvegicus; assay: Antagonistic activity against apomorphine induced delay in gastric emptying in Wistar rats, after subcutaneous administration; conditions: Stomach, sc
[8] = tested on: Mus musculus; assay: Antagonistic activity against apomorphine induced climbing in CD-1 mice at 2 mg/kg after oral administration; assay type: functional
Outline: (§1)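 Male CD-1 mice (20–25 g), usually groups of five, given oral compound or vehicle 30 min before apomorphine 1 mg/kg sc. Climbing scored at 10, 20 and 30 min. Percent antagonism at the quoted dose.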

[9] = tested on: Mus musculus; assay: Percent antagonistic activity against apomorphine induced climbing in CD-1 mice at 0.5 mg/kg after oral administration; assay type: functional; outline: as §1
[10] = tested on: Rattus norvegicus; assay: Increase in intragastric pressure after subcutaneous administration to Wistar rats

Compound	ED50 [1]	other results
COc1cc(N)c(Cl)cc1NC(=O)C1CCN(Cc2ccc(OCc3ccccc3)cc2)CC1	> 4 mg/kg	–
COc1cc(N)c(Cl)cc1NC(=O)C1CCN(CC2CCCC2)CC1	> 10 mg/kg	–
COc1cc(N)c(Cl)cc1NC(=O)C1CCN(Cc2cccs2)CC1	–	Inhibition [1]: 77%
CCC(CC)CN1CCC(C(=O)Nc2cc(Cl)c(N)cc2OC)CC1	> 10 mg/kg	–
CCN1CCC(C(=O)Nc2cc(Cl)c(N)cc2OC)CC1	> 10 mg/kg	–
COc1cc(N)c(Cl)cc1NC(=O)C1CCN(Cc2ccc(C)c(C)c2)CC1	> 8 mg/kg	–
COc1cc(N)c(Cl)cc1NC(=O)C1CCN(Cc2cccc(C)c2)CC1	2.4 mg/kg	–
COc1cc(N)c(Cl)cc1NC(=O)C1CCN(Cc2ccc(F)cc2)CC1	0.6 mg/kg	–
COc1cc(N)c(Cl)cc1NC(=O)C1CCN(CC2CCCCC2)CC1	2.9 mg/kg	–
COc1cc(N)c(Cl)cc1NC(=O)C1CCN(Cc2ccccc2F)CC1	> 4 mg/kg	–
COc1cc(N)c(Cl)cc1NC(=O)C1CCN(Cc2ccccc2)CC1	0.5 mg/kg	ED50 [2]: 0.5 mg/kg; ED50 [3]: > 50 mg/kg; ED50 [4]: 0.4 mg/kg; ED50 [5]: 0.5 mg/kg; ED50 [6]: 0.25 mg/kg; ED50 [7]: > 50 mg/kg
COc1cc(N)c(Cl)cc1NC(=O)C1CCN(CC2CCC2)CC1	> 10 mg/kg	–
COc1cc(N)c(Cl)cc1NC(=O)C1CCN(Cc2ccc(Cl)cc2)CC1	1.2 mg/kg	–
COc1cc(N)c(Cl)cc1NC(=O)C1CCN(C/C=C/c2ccccc2)CC1	> 10 mg/kg	–
CCCCN1CCC(C(=O)Nc2cc(Cl)c(N)cc2OC)CC1	> 10 mg/kg	–
CCCCCCCN1CCC(C(=O)Nc2cc(Cl)c(N)cc2OC)CC1	> 10 mg/kg	–
COc1cc(N)c(Cl)cc1NC(=O)C1CCN(CC2CC2)CC1	> 10 mg/kg	–
CCOc1ccc(CN2CCC(C(=O)Nc3cc(Cl)c(N)cc3OC)CC2)cc1	6.3 mg/kg	–
COc1cc(N)c(Cl)cc1NC(=O)C1CCN(Cc2ccc([N+](=O)[O-])cc2)CC1	> 4 mg/kg	–

Compound	ED50 [1]	other results
CCCN1CCC(C(=O)Nc2cc(Cl)c(N)cc2OC)CC1	> 10 mg/kg	–
COc1cc(N)c(Cl)cc1NC(=O)C1CCN(Cc2cccc(F)c2)CC1	–	inhibition in vivo at 2 mg/kg [8]: 58%
COc1cc(N)c(Cl)cc1NC(=O)C1CCN(Cc2ccccc2C)CC1	–	inhibition in vivo at 2 mg/kg [8]: 77%
COc1cc(N)c(Cl)cc1NC(=O)C1CCN(Cc2ccsc2)CC1	3.4 mg/kg	–
COc1cc(N)c(Cl)cc1NC(=O)C1CCN(CCc2ccccc2)CC1	> 10 mg/kg	–
COc1cc(N)c(Cl)cc1NC(=O)C1CCN(C2CCCC2)CC1	> 10 mg/kg	–
COc1ccc(CN2CCC(C(=O)Nc3cc(Cl)c(N)cc3OC)CC2)cc1	0.9 mg/kg	–
COc1cc(N)c(Cl)cc1NC(=O)C1CCN(Cc2cccc(Cl)c2)CC1	> 4 mg/kg	–
COc1cc(N)c(Cl)cc1NC(=O)C1CCN(Cc2ccc3c(c2)OCO3)CC1	4.3 mg/kg	–
CCCCCCN1CCC(C(=O)Nc2cc(Cl)c(N)cc2OC)CC1	> 10 mg/kg	–
COc1cc(N)c(Cl)cc1NC(=O)C1CCN(CC2CCCCCC2)CC1	> 10 mg/kg	–
COc1cc(N)c(Cl)cc1NC(=O)C1CCN(Cc2ccc(C)cc2)CC1	–	inhibition in vivo at 0.5 mg/kg [9]: 50%
COc1cccc(CN2CCC(C(=O)Nc3cc(Cl)c(N)cc3OC)CC2)c1	> 4 mg/kg	–
COc1cc(N)c(Cl)cc1NC(=O)C1CCN(Cc2cccc(C#N)c2)CC1	> 4 mg/kg	–
COc1cc(N)c(Cl)cc1NC(=O)C1CCN(Cc2ccccc2Cl)CC1	> 4 mg/kg	–
CCCCCN1CCC(C(=O)Nc2cc(Cl)c(N)cc2OC)CC1	> 10 mg/kg	–
COc1cc(N)c(Cl)cc1NC(=O)C1CCN(Cc2ccc(O)cc2)CC1	> 8 mg/kg	–
COc1cc(N)c(Cl)cc1C(=O)NC1CCN(Cc2ccccc2)CC1 [CLEBOPRIDE]	0.7 mg/kg	lowest active dose [10]: 1 mg/kg; ED50 [2]: 0.14 mg/kg; ED50 [4]: 0.1 mg/kg; ED50 [5]: 0.2 mg/kg; ED50 [7]: 0.11 mg/kg
